Results reported in ChEMBL document CHEMBL1125326, “Potent gonadotropin releasing hormone antagonists with low histamine-releasing activity” (J Med Chem, 1992).
In brackets after ≈: the same amount, converted by molar mass. Non-standard residues stand in square brackets, D forms with d. Residues, ends and D or L forms follow the SMILES beside them. d(hArg(Et2)) = CCN=C(NCC)NCCCC[C@@H](N)C(=O)O; dPhe(4-Cl) = N[C@H](Cc1ccc(Cl)cc1)C(=O)O; dPhe(4-F) = N[C@H](Cc1ccc(F)cc1)C(=O)O; d2Nal = N[C@H](Cc1ccc2ccccc2c1)C(=O)O

How the values were obtained:
Rattus norvegicus [1] = organism: Rattus norvegicus; assay: Evaluated for the release of histamine in rats (based on 10 animals per dose group); format: functional, organism-based
Rattus norvegicus [2] = assay: Evaluated for the anti-ovulatory activity (rats were injected subcutaneously at noon on proestrus); format: functional
Method in brief: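 Female rats with at least two consecutive normal 4-day cycles, confirmed by vaginal lavage cytology, were dosed once s.c. at noon on proestrus in 50% propylene glycol/0.9% saline. On the morning of expected estrus, the oviducts were examined for ovulated eggs, which were counted. The effective dose came from % females ovulating plotted against log dose, usually with ≥3 dose groups (10 rats per group total).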

`CCNC(=NCCCC[C@@H](NC(=O)[C@H](Cc1ccc(O)cc1)NC(=O)[C@H](CO)NC(=O)[C@@H](Cc1c[nH]c2ccccc12)NC(=O)[C@@H](Cc1ccc(Cl)cc1)NC(=O)[C@@H](Cc1ccc2ccccc2c1)NC(C)=O)C(=O)N[C@@H](CC(C)C)C(=O)N[C@@H](CCCN=C(N)N)C(=O)N1CCC[C@H]1C(=O)N[C@H](C)C(N)=O)NCC` (Ac-[d2Nal][dPhe(4-Cl)][dW]SY[d(hArg(Et2))]LRP[dA]-NH2) was tested. Which EC50 (Rattus norvegicus [1]) did it give?
Its EC50 is 0.18 µg/mL (≈ 0.117 µM).

What about the ED50 (Rattus norvegicus [2]) of the same compound?
Its ED50 is about 0.6 µg.

For `CC(=O)N[C@H](Cc1ccc2ccccc2c1)C(=O)N[C@H](Cc1ccc(F)cc1)C(=O)N[C@H](Cc1c[nH]c2ccccc12)C(=O)N[C@@H](CO)C(=O)N[C@@H](Cc1ccc(O)cc1)C(=O)N[C@H](CCCN=C(N)N)C(=O)N[C@@H](CC(C)C)C(=O)N[C@@H](CCCN=C(N)N)C(=O)N1CCC[C@H]1C(=O)NCC(N)=O` (Ac-[d2Nal][dPhe(4-F)][dW]SY[dR]LRPG-NH2), which EC50 (Rattus norvegicus [1]) is on record?
Its EC50 is 0.51 µg/mL (≈ 0.355 µM).

What about the ED50 (Rattus norvegicus [2]) of the same compound?
Its ED50 is 2.4 µg.
